# Measured values: PMC8741576 (Molecular Diversity, 2022)
# Where two headings read alike, the source gives them in different places.
# Experiments:
# [1] = tested on: human solid tumor and leukemia cell lines; type: cell-based; conditions: read-out: Antiproliferative IC50 across cancer cell lines
# [2] = tested on: Z-138 non-Hodgkin lymphoma cells; assay: Antiproliferative screening, IncuCyte cell growth; type: cell-based; conditions: Homo sapiens, Z-138, 72 h, read-out: IC50 Z-138
# [3] = tested on: LN-229 glioblastoma cells; assay: Antiproliferative screening, MTS cell viability assay; type: cell-based; conditions: Homo sapiens, LN-229, 72 h, read-out: IC50 LN-229
# [4] = tested on: human coronavirus OC43; assay: Antiviral assay, virus-induced cytopathic effect, MTS, HEL cells; type: cell-based; conditions: HEL cell culture
# [5] = tested on: HEL 299 normal human lung fibroblasts; assay: Antiproliferative screening on noncancerous cells; conditions: Homo sapiens, HEL 299, read-out: IC50 HEL 299
# [6] = tested on: DND-41 acute lymphoblastic leukemia cells; assay: Antiproliferative screening, IncuCyte cell growth; type: cell-based; conditions: Homo sapiens, DND41, 72 h, read-out: IC50 DND-41
# [7] = tested on: HL-60 acute myeloid leukemia cells; assay: Antiproliferative screening, IncuCyte cell growth; type: cell-based; conditions: Homo sapiens, HL-60, 72 h, read-out: IC50 HL-60
# [8] = tested on: HCT-116 colorectal carcinoma cells; assay: Antiproliferative screening, MTS cell viability assay; type: cell-based; conditions: Homo sapiens, HCT-116, 72 h, read-out: IC50 HCT-116
# [9] = tested on: C. violaceum ATCC31532 QS-reporter strain; assay: Anti-QS screening, violacein production; type: cell-based; conditions: Chromobacterium violaceum, ATCC31532, read-out: Anti-QS IC50
# [10] = tested on: NCI-H460 lung carcinoma cells; assay: Antiproliferative screening, MTS cell viability assay; type: cell-based; conditions: Homo sapiens, NCI-H460, 72 h, read-out: IC50 NCI-H460
# [11] = in vitro; conditions: human
# [12] = tested on: human coronavirus 229E
# [13] = tested on: K-562 chronic myeloid leukemia cells; assay: Antiproliferative screening, IncuCyte cell growth; type: cell-based; conditions: Homo sapiens, K562, 72 h, read-out: IC50 K-562
# [14] = tested on: Capan-1 pancreatic adenocarcinoma cells; assay: Antiproliferative screening, MTS cell viability assay; type: cell-based; conditions: Homo sapiens, CAPAN-1, 72 h, read-out: IC50 Capan-1
# [15] = Cytotoxicity in MT-4 cell culture; type: cell-based; conditions: human, MT-4 cells
# [16] = tested on: HIV-2 ROD; assay: Antiretroviral assay in MT-4 cells, cytopathic effect; type: cell-based
# Method in brief: (§1)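 MT-4 cells (1 × 10^6 cells/mL) were pre-incubated with test compound for 30 min at 37 °C. HIV-1 NL4.3 or HIV-2 ROD was then added according to the CCID50 of the viral stock. Cytopathic effect was scored microscopically 5 days post-infection. […] SI was taken as the CC50/EC50 ratio.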
# [17] = tested on: HIV-1 NL4.3; assay: as above; type: cell-based
# Method in brief: as §1
# [18] = tested on: MT-4 cells; assay: Cytotoxicity in MT-4 cell culture; type: cell-based; conditions: read-out: Cytotoxicity (CC50); MT-4 cell culture
# [19] = in vitro; conditions: human; remark: listed apart in the source
compound,measurement,setting,value
"Nc1ccc(Br)cc1C(=O)NCCCCNc1ccnc2cc(Cl)ccc12 [Compound 13, 2-Amino-5-bromo-N-{4-[(7-chloroquinolin-4-yl)amino]butyl}benzamide]",IC50,[1],2 to 10 µM
same,IC50,[2],6 ± 2.6 µM
same,IC50,[3],3.1 ± 0.8 µM
same,"SI, selectivity index (CC50 to EC50 ratio) OC43",[4],5.0
same,IC50,[5],7.8 ± 1.8 µM
same,IC50,[6],7.8 ± 4.1 µM
same,IC50,[7],10.3 ± 3.2 µM
same,IC50,[8],7 ± 0.3 µM
same,IC50,[9],3.7 µM
same,IC50,[10],5.3 ± 0.4 µM
same,CC50,[11],7.5 ± 1.3 µM
same,"SI, selectivity index (CC50 to EC50 ratio) 229E",[12]; HEL cell culture,5.4
same,IC50,[13],7.7 ± 1.1 µM
same,IC50,[14],5.4 ± 1.8 µM
"Cc1nc(CN)cc2c1[nH]c1ccccc12 [HA, (1-methyl-9H-pyrido[3,4-b]indol-3-yl)methanamine, reference compound]",IC50,[2],57.4 ± 32.6 µM
same,IC50,[3],> 100 µM
same,IC50,[5],> 100 µM
same,IC50,[6],> 100 µM
same,IC50,[7],> 100 µM
same,IC50,[8],> 100 µM
same,CC50 at 5 days,[15],22.3 ± 4.9 µM
same,IC50,[10],85.1 ± 14.8 µM
same,CC50,[11],> 100 µM
same,IC50,[13],> 100 µM
same,IC50,[14],68.6 ± 3.4 µM
"COc1cc(NC(C)CCCN)c2ncccc2c1 (centres unmarked) [PQ, primaquine, reference compound]",IC50,[2],11.4 ± 1.1 µM
same,IC50,[3],45.4 ± 1.2 µM
same,Anti-HIV / antiretroviral activity in words,[16]; MT-4 cells,no anti-HIV activity
same,IC50,[5],> 100 µM
same,IC50,[6],50.2 ± 16.7 µM
same,IC50,[7],28.4 ± 1.6 µM
same,IC50,[8],53.9 ± 4.2 µM
same,CC50 at 5 days,[15],17.9 ± 8 µM
same,IC50,[10],> 100 µM
same,CC50,[11],> 100 µM
same,Anti-HIV / antiretroviral activity in words,[17]; MT-4 cells,no anti-HIV activity
same,IC50,[13],40.5 ± 6 µM
same,IC50,[14],45.6 ± 3.5 µM
"CC(Cn1cnc2c(N)ncnc21)OCP(=O)(O)O (centres unmarked) [PMPA, 2-phosphonomethoxypropyl adenine]",EC50,"[16]; read-out: Antiviral activity (EC50) HIV-2 ROD, MT-4 cell culture, 5 days post-infection",600 nM
same,CC50,[18],> 100 µM
same,EC50,"[17]; read-out: Antiviral activity (EC50) HIV-1 NL4.3, MT-4 cell culture, 5 days post-infection",1600 nM
"CCN(CC)CCCC(C)Nc1ccnc2cc(Cl)ccc12 (centres unmarked) [CQ, chloroquine, reference compound]",IC50,[2],47.4 ± 5.3 µM
same,IC50,[3],8.9 ± 2.3 µM
same,"SI, selectivity index (CC50 to EC50 ratio) OC43",[4],31.4
same,selectivity ratio,[19],~30
same,"SI, selectivity index (CC50 to EC50 ratio) HIV-2 ROD",[16]; MT-4 cell culture,> 26.3
same,IC50,[5],84.7 ± 15.3 µM
same,IC50,[6],59.5 ± 3.5 µM
same,IC50,[7],> 100 µM
same,IC50,[8],65.5 ± 7.3 µM
same,CC50 at 5 days,[15],> 100 µM
same,IC50,[10],> 100 µM
same,CC50,[11],40.8 ± 2.2 µM
same,"SI, selectivity index (CC50 to EC50 ratio) 229E",[12],29.1
same,"SI, selectivity index (CC50 to EC50 ratio) HIV-1 NL4.3",[17]; MT-4 cell culture,> 3.2
same,IC50,[13],50.6 ± 2.9 µM
same,IC50,[14],46.1 ± 1.3 µM
"CCC(CC)COC(=O)[C@H](C)N[P@](=O)(OC[C@H]1O[C@@](C#N)(c2ccc3c(N)ncnn23)[C@H](O)[C@@H]1O)Oc1ccccc1 [Remdesivir, remdesivir, reference compound]","SI, selectivity index (CC50 to EC50 ratio) OC43",[4],> 250
same,CC50,[11],> 10 µM
same,"SI, selectivity index (CC50 to EC50 ratio) 229E",[12]; HEL cell culture,> 160
"COc1cc(NC(C)CCCNC(=O)c2ccccc2N)c2ncccc2c1 (centres unmarked) [Compound 14, 2-Amino-N-{4-[(6-methoxyquinolin-8-yl)amino]pentyl}benzamide]",IC50,[2],> 100 µM
same,IC50,[3],> 100 µM
same,IC50,[5],> 100 µM
same,IC50,[6],> 100 µM
same,IC50,[7],> 100 µM
same,IC50,[8],> 100 µM
same,CC50 at 5 days,[15],78.2 ± 9.3 µM
same,IC50,[10],76.7 ± 25 µM
same,"SI, selectivity index (CC50 to EC50 ratio) HIV-1 NL4.3",[17]; MT-4 cell culture,8.4
same,IC50,[13],> 100 µM
same,IC50,[14],> 100 µM
"Nc1cc(Cl)ccc1C(=O)NCCCCNc1ccnc2cc(Cl)ccc12 [Compound 12, 2-Amino-4-chloro-N-{4-[(7-chloroquinolin-4-yl)amino]butyl}benzamide]",IC50,[1],2 to 10 µM
same,IC50,[2],7.2 ± 2.6 µM
same,IC50,[3],2.8 ± 1.2 µM
same,"SI, selectivity index (CC50 to EC50 ratio) OC43",[4],> 10.4
same,IC50,[5],7.4 ± 1.2 µM
same,IC50,[6],9.2 ± 2.2 µM
same,IC50,[7],9.8 ± 3.5 µM
same,IC50,[8],8.9 ± 3 µM
same,IC50,[10],7.3 ± 1.5 µM
same,CC50,[11],8.3 ± 0.78 µM
same,"SI, selectivity index (CC50 to EC50 ratio) 229E",[12]; HEL cell culture,4.6
same,IC50,[13],8.4 ± 3.2 µM
same,IC50,[14],6.3 ± 2.8 µM
"COc1cc(NC(C)CCCNC(=O)c2cc(Br)ccc2N)c2ncccc2c1 (centres unmarked) [Compound 16, 2-Amino-5-bromo-N-{4-[(6-methoxyquinolin-8-yl)amino]pentyl}benzamide]",IC50,[2],> 100 µM
same,IC50,[3],> 100 µM
same,IC50,[5],> 100 µM
same,IC50,[6],> 100 µM
same,IC50,[7],> 100 µM
same,IC50,[8],> 100 µM
same,CC50 at 5 days,[15],56.4 ± 1.6 µM
same,IC50,[10],> 100 µM
same,"SI, selectivity index (CC50 to EC50 ratio) HIV-1 NL4.3",[17]; MT-4 cell culture,4.0
same,IC50,[13],> 100 µM
same,IC50,[14],> 100 µM
